# Rows were chosen to be rich in hits. Some 0.74% of all compounds tested hit in one or more screens of this group.
# Tn7 DDE FP: DD(E)-Tn7 binding inhibition, primary FP screen; inhibition, % at 8.3 µM; P02675; FP displacement of FITC-Tn7 peptide from fibrin DD(E); 0% = median of compound wells per plate; AID 720508; 0.13% of 370,000 active;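 active means inhibition above the mean of compounds falling within the control limits plus 3 SD of them, cut at about 14% in these data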;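 further: 0% = plate median of compound wells and 100% = 10 µM Aha-Tn7 peptide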
# Target sequence (P02675 whole entry, looked up): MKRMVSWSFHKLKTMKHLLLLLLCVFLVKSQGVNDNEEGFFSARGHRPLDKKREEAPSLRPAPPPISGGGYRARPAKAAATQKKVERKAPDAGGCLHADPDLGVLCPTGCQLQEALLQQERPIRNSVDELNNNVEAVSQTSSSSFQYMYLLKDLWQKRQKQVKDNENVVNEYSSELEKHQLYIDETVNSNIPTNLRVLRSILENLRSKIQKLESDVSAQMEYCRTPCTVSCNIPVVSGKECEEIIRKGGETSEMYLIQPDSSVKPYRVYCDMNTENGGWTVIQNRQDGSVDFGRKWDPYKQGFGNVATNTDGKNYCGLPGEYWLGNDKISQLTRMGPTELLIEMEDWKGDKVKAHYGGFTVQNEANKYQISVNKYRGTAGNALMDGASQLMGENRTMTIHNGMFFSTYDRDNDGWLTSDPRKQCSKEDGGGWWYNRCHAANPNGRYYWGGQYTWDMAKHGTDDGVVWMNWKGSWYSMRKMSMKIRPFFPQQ
#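 System: human fibrin DD(E); quantity: Fibrin-DD(E) at 2 µM final; also added: fluorescent Tn7 probe at 0.1 µM; compound dosing: single nominal test concentration of 8.3 µM per compound; schedule: 10 min preincubation, 3 h with tracer, room temperature; detection: fluorescence polarization of the labelled Tn7 tracer; repeats: one replicate per compound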
# ARFGAP1 inhibitor: inhibits rat ARF GTPase activating protein 1 | Arfgap1-stimulated ARF1 GTP hydrolysis, GDP FP detection | 0.26% of 360,000 active | Q62848 | inhibition, % at 16.5 µM;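 active means inhibition above a per-plate limit, mean inhibition of low control wells plus 3 SD, cut at about 25% in these data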;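 further: 0% = DMSO wells with enzyme and 100% = wells lacking Arfgap1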
# Target sequence (Q62848 1-136 limits assumed): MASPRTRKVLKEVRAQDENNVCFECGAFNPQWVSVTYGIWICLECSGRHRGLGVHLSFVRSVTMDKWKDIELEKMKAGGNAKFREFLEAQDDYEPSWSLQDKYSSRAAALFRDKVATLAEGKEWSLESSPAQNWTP
#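 Assay system: Rat Arfgap1 GAP domain (His6, aa 1-136), purified enzyme | Buffer or medium: HEPES 25 mM pH 7.5, NaCl 150 mM, MgCl2, DTT | Schedule: GTP hydrolysis reaction 2 h at 25 °C | Signal: FP of antibody-bound GDP Alexa 633 tracer, ex 620/em 688 nm | Measure: Percent inhibition of Arfgap1-stimulated GTP hydrolysis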
# ASAP1 inh: inhibitors of human ASAP1 ArfGAP activity. 0.19% of 360,000 active. inhibition, % at 16.5 µM. ASAP1-stimulated ARF1 GTP hydrolysis, GDP FP detection; in the data active means inhibition above about 25%;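 further: 0% = vehicle with enzyme and substrate and 100% = no enzyme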
# Tn6 DDE FP: inhibitors of Tn6 peptide binding to human fibrin DD(E); P02675; Fibrin DD(E) TRITC-Tn6 fluorescence polarization displacement; inhibition, % at 8.3 µM; 0.21% of 370,000 active; AID 720509;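 active means inhibition above a per-campaign cutoff: mean of compounds within control limits plus 3 SD, cut at about 15% in these data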;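 further: 0% = median of all compound wells on the plate and 100% = blocking peptide control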
# ASAP1 GAP conf: confirmation of human ASAP1 inhibitors; shares compounds with ASAP1 inh; ASAP1-stimulated Arf1 GTPase, GDP fluorescence polarization; inhibition, % at 16.5 µM; 37% of 620 active;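 active means mean inhibition over triplicates exceeds the hit threshold derived for the earlier primary screening run, cut at about 25% in these data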
# An asterisk follows results filed as active; . = not tested or not shown.
SMILES,Tn7 DDE FP,ARFGAP1 inhibitor,ASAP1 inh,Tn6 DDE FP,ASAP1 GAP conf
S=C(Nc1ccc2nsnc2c1)N1CCCC1,6,6,35*,-5,-2
CCN1CCN(Cc2ccc(NC(=O)c3cc(NC(=O)c4ccno4)cc(OC)c3)cc2C(F)(F)F)CC1,1,1,9,-1,.
CC(/C=C/c1ccccc1)=N\NC(=O)CNC(=O)c1ccccc1Cl,-4,1,25*,4,5
CC(C)(C)N(Cc1cn(Cc2ccccc2)nn1)S(=O)(=O)c1ccc(N2CCCC2)cc1Br,-5,.,.,-10,.
CCOc1ccc(NC(=O)CN(C)C(=O)c2cn(-c3ccc(C)cc3)nc2-c2cccc(OC)c2)cc1OCC,-12,11,34*,-7,14
O=C(COc1c(F)c(F)c(C(F)(F)F)c(F)c1F)Nc1ccc(N2CCOCC2)c(Cl)c1,6,6,25*,-3,7
CNC(=O)c1ccccc1Nc1ccc(SC(F)F)cc1,2,-6,0,6,.
Cn1c(=O)cc(OCCCC(=O)Nc2cc(-c3cn[nH]c3)ccn2)c2ccccc21,-1,.,.,4,.
COc1cccc(N2CCN(CC(=O)NCc3cccc(OC)c3OC)CC2)c1,4,.,.,-3,.
Nc1[nH]c(C(=O)c2ccccc2)c(-c2cccc3ccccc23)c1C(=O)c1c(-c2ccccc2)[nH]c2ccccc12,5,.,.,-2,.
Cc1cc(NC(=O)COC(=O)CNC(=O)c2cccs2)c([N+](=O)[O-])cc1C,-5,-5,6,0,.
COc1ccc(-c2coc3c(C(=O)NC4CCCCC4)cccc23)c(C)c1,10,-13,-9,1,.
OCC[C@@H]1C[C@H](O)[C@@H](O)[C@@]2(OCc3cc(Cl)ccc32)O1,-9,5,25*,-3,4
N/C(=N\N=C\c1cccs1)SC1CC(=O)N(c2ccc(Br)cc2)C1=O (stereo unspecified),-1,5,0,4,.
CCCCCCCCCCCC(=O)c1c(O)cccc1O,2,14,28*,2,11
O=[n+]1c2c(n([O-])c3cc(F)c(N4CCCC4)cc31)CCCC2,1,-1,-4,12,.
O=C(Nc1ccc(F)cc1)OCc1cn(Cc2cccc(Cl)c2)nn1,9,.,.,1,.
Fc1ccc(Nc2nc(-c3ccncc3)nc3ccccc23)cc1F,-3,6,38*,9,36*
O=c1c2ccccc2sn1-c1ccc(S(=O)(=O)N2CCCCC2)cc1,2,7,25*,5,8
Cc1[nH][nH]c(=O)c1C(c1c(C)[nH][nH]c1=O)c1cn(Cc2cccc3ccccc23)c2ccccc12,7,15,16,6,.
CCNC(=S)NNC(=O)CSc1nnc(-c2ccccc2)n1-c1ccc(Cl)cc1,-5,.,.,-2,.
O=C(NC(=S)Nc1ccccn1)c1cc(-c2ccccc2)nc2ccccc12,-4,6,7,2,.
CC(C)[C@H](NC(=O)OCc1ccccc1)C(=O)OCC(=O)NC1CCCCC1,8,-1,-5,-2,.
O=c1cc(O)c2ccc(O)cc2o1,6,-11,-5,2,.
Cc1c[nH]c2cccc(-c3ccc(OCc4ccccc4)cc3)c12,7,.,.,-5,.
SMILES,Tn7 DDE FP,ARFGAP1 inhibitor,ASAP1 inh,Tn6 DDE FP,ASAP1 GAP conf
Cc1ccccc1S(=O)(=O)Cc1ccc(C(=O)NC(C)c2ccc3c(c2)OCCO3)o1 (stereo unspecified),-4,-1,12,-5,.
O=S(=O)(Nc1cccc(-c2cn3cccnc3n2)c1)c1ccccc1,2,-5,13,-9,.
CC(=O)NCCNc1nc2cc(-c3ccccc3)sc2c(=O)n1C,-4,-4,28*,5,5
COc1cccc(-c2onc3ccc(C(=O)/C=C/N(C)C)cc23)c1,0,2,35*,4,51*
O=C(Nc1ccc2ccccc2c1)C(=O)C1C(=O)Nc2ccccc21 (stereo unspecified),0,-11,25*,-1,-4
O=C(c1cc(Cl)cc(Cl)c1)N1CC[C@H]2[C@H](CCCN2Cc2ccc(F)cc2)C1,2,.,.,-4,.
Cc1cccc(-c2cccc3c4c([nH]c23)[C@@H]2C[C@H](N(C)C(=O)c3cccc(Cl)c3)[C@H]([C@H](C)O)CN2CC4)c1,0,.,.,7,.
Cc1ccc(Nc2nc(NCCO)c3ccccc3n2)cc1C,-1,18,28*,-2,6
Cc1cc(NC(=O)C2CCN(C(=O)c3ccco3)CC2)ccc1Br,4,3,30*,0,1
O=c1c(-c2c(O)cc(O)c3c(=O)cc(-c4ccc(O)cc4)oc23)c(-c2ccc(O)cc2)oc2cc(O)cc(O)c12,-4,20,25*,-22,27*
CCOC(=O)NC(=O)/C(C#N)=C\Nc1ccc(Cl)cc1Cl,-3,-4,1,-2,.
CC1=CN2C(=N)/C(=C/c3ccco3)C(=O)N=C2S1,1,-5,1,5,.
COc1ccc(Cl)cc1NC(=O)COC(=O)c1cc(C)oc1C,4,6,25*,5,16
O=C(Nc1ccc(F)cc1F)C1CCN(c2nnc(-n3cccc3)s2)CC1,-4,.,.,4,.
COc1ccc(OC)c(C(C(=O)NC2CCCCC2)N(Cc2ccco2)C(=O)c2ccccn2)c1 (stereo unspecified),0,2,26*,-5,-1
O=C(NCC1CCCO1)c1ccc[nH]1 (stereo unspecified),0,10,27*,-1,-5
O=C(Oc1ccc(Br)cc1)C1CCN(C2=NS(=O)(=O)c3ccccc32)CC1,2,0,25*,-3,5
N/C(=N\N=C\c1ccnc2ccccc12)SC1CC(=O)N(c2ccc(Br)cc2)C1=O (stereo unspecified),0,11,61*,-4,88*
CCOC(=O)[C@@]12CCCC=C1N(CCc1ccc(Cl)cc1)C(=O)[C@H]2CC(=O)NCc1cccc(C(F)(F)F)c1,6,.,.,-8,.
CC(C)(C)OC(=O)NCc1ccccc1/C=C/S(=O)(=O)NCCc1ccccc1,4,.,.,2,.
Cc1ccc(NC(=O)C2CCCN2S(=O)(=O)c2cccnc2)cc1C (stereo unspecified),1,.,.,0,.
C=CC[C@@H](CC(=O)N[C@@H](CO)Cc1ccccc1)C(=O)N[C@H](COC(=O)[C@@H](CC=C)Cc1ccc(F)cc1)Cc1c[nH]c2ccccc12,-8,1,32*,-6,12
Cc1ccc(-c2nc3ccc(C)cn3c2Cc2ccccc2C(F)(F)F)cc1,6,0,9,1,.
COC(=O)c1sc(S(=O)(=O)N2CCCCC2)c(C(=O)OC)c1C,2,0,8,-6,.
N#Cc1cccc(NC(=O)O[C@@H]2CC[C@@]34CCCN3C(=O)CCC[C@H]4C2)c1,-6,.,.,1,.
O=c1[nH]c(Nc2ccc(F)cc2)cc2ccccc12,2,43*,37*,1,32*

# Source: PubChem BioAssay (The Scripps Research Institute Molecular Screening Center)
